Assay [1] concerns the target T1, Disintegrin and metalloproteinase domain-containing protein 17 (Homo sapiens, UniProt P78536). Put plainly: Inhibition of human TACE expressed in CHO cells by FRET assay. The class given is cell-based.
Assay [2] deals with 72 kDa type IV collagenase (Homo sapiens, UniProt P08253). The experiment in a line: Inhibition of human recombinant MMP2. A digest of the protocol: (§1)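 Enzyme potency is expressed as IC50 in nM, reported as average ± SD.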
The target of the next assay is Collagenase 3 (Homo sapiens, UniProt P45452). Put plainly: Inhibition of human recombinant MMP13. A digest of the protocol:
as §1

Assay [3] deals with T1, Disintegrin and metalloproteinase domain-containing protein 17. The experiment in a line: Inhibition of human TACE in human whole blood.
Assay [4] deals with Matrix metalloproteinase-14 (Homo sapiens, UniProt P50281). The experiment in a line: Inhibition of human recombinant MMP14.
For the next assay, the system named is Mus musculus. Put plainly: Inhibition of LPS-induced TNFalpha production in BALB/CJ mouse at 25 mg/kg, po after 90 mins. The class given is functional. Particulars: 1.5 h.
For assay [5], the species on record is Homo sapiens. Put plainly: Selectivity for TACE over MMP13.
The species named for assay [6] is Homo sapiens. The experiment in a line: Selectivity for TACE over MMP2.

Each structure is given as a SMILES string. pIC50: −log10 of the molar value. A value given as a limit tells only on which side of the number the result lay.

In ChEMBL document CHEMBL1149647, “Structure-based design of TACE selective inhibitors: manipulations in the S1'-S3' pocket” (Bioorg Med Chem, 2007) one finds IC50, inhibition in vivo and Selectivity ratio data, which are given here for 16 compounds.

The term pIC50 denotes the negative decadic logarithm of the IC50, by convention in mol/L. In general, inhibition in vivo refers to how much of the control response was suppressed. Low values mean a response near the control, high ones a response far below the control.

Sequence of 72 kDa type IV collagenase (P08253 whole entry): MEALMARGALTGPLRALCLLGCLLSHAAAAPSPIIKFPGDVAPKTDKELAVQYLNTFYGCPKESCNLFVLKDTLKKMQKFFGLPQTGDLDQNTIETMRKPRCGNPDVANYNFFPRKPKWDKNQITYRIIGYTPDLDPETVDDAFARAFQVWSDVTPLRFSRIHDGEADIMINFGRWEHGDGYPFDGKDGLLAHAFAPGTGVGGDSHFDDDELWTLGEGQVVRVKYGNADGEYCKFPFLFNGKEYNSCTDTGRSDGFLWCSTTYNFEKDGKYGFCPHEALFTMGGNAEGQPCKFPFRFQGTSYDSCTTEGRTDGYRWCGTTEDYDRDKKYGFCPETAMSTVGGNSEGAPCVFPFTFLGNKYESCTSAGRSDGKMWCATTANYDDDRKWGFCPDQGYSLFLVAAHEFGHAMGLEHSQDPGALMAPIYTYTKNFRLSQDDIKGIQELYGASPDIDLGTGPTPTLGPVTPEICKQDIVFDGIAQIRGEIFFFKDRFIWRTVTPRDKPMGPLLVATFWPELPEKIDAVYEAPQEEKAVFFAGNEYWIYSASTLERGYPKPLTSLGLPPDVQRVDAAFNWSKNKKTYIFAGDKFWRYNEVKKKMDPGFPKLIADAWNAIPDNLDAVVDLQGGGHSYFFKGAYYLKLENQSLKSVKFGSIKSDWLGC
T1 sequence (P78536 whole entry, the tested form may be a part): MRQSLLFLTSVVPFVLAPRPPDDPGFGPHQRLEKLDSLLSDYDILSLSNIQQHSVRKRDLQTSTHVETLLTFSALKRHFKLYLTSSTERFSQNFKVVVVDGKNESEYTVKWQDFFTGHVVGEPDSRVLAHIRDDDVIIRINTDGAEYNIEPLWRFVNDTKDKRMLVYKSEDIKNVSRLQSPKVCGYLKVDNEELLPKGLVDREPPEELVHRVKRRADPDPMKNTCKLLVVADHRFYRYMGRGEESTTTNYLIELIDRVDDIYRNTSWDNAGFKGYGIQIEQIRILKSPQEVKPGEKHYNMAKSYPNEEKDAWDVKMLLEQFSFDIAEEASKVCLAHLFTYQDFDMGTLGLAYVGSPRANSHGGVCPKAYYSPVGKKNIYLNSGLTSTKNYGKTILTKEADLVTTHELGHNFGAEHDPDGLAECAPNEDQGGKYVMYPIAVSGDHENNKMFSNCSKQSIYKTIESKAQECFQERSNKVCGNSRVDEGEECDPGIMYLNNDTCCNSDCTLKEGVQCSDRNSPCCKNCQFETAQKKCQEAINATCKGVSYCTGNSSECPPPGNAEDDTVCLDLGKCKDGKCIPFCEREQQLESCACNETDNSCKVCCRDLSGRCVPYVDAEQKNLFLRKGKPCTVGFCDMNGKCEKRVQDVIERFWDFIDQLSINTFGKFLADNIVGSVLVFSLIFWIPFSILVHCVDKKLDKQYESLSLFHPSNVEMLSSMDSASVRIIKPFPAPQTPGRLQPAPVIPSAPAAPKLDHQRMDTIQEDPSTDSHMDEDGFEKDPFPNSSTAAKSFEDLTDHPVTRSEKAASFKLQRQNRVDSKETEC

For the compound `CC(C)(C)OC(=O)N1CCC(CS(=O)(=O)c2ccc(NCC#CCO)cc2)(C(=O)NO)CC1`, the pIC50 in assay [1] was 8.00; in assay [2] it was 6.48; on Collagenase 3, 5.98; in assay [3], 4.60.

With `CC#CCNc1ccc(S(=O)(=O)CC2(C(=O)NO)CCN(C(=O)C(C)C)CC2)cc1`, the pIC50 in assay [1] was 8.64; in assay [2], 6.29; at Collagenase 3, 5.49; in assay [4] it was 5.31; in assay [3], 5.44. Further, 25 mg/kg produced 72% inhibition in vivo with Mus musculus.

For the compound `CC#CCNc1ccc(S(=O)(=O)CC2(C(=O)NO)CCN(C(=O)N(CC)CC)CC2)cc1`, the pIC50 in assay [1] was over 9.00; in assay [2] it was 6.67; on Collagenase 3, 6.11; in assay [4], 5.44; in assay [3] it was 5.19. For the same compound, the Selectivity ratio in the assay listed under Homo sapiens [5] was over 750.

Take `CC#CCNc1ccc(S(=O)(=O)CC2(C(=O)NO)CCN(Cc3ccncc3)CC2)cc1`: the pIC50 in assay [1] is 8.19; in assay [2], 5.82; at Collagenase 3 it was 5.16; in assay [4] it was 5.36; in assay [3], 5.14.

With `CC#CCNc1ccc(S(=O)(=O)CC2(C(=O)NO)CCN(S(=O)(=O)C(C)C)CC2)cc1`, the pIC50 in assay [1] is 8.70; in assay [2] it was 7.01; on Collagenase 3, 5.68; in assay [3], 5.30.

In assay [1], `CC#CCNc1ccc(S(=O)(=O)CC2(C(=O)NO)CCNCC2)cc1` had a pIC50 of 7.19.

As to `CC#CCNc1ccc(S(=O)(=O)CC2(C(=O)NO)CCN(C(=O)c3ccccc3C)CC2)cc1`, the pIC50 in assay [1] is 8.60; in assay [2], 7.34; at Collagenase 3, 6.23; in assay [4] it was 6.00; in assay [3], 5.32. Also, the Selectivity ratio in the assay listed under Homo sapiens [5] came out at 499.

For the compound `CC#CCOc1ccc(S(=O)(=O)CC2(C(=O)NO)CCN(C(=O)OC(C)(C)C)CC2)cc1`, the pIC50 in assay [1] is 8.70; at Collagenase 3, 6.87; in assay [3], 4.85.

For the compound `CC#CC(C)(C)Oc1ccc(S(=O)(=O)CC2(C(=O)NO)CCN(S(=O)(=O)C(C)C)CC2)cc1`, the pIC50 in assay [1] was 7.57; in assay [2], under 5.78; at Collagenase 3 it was 4.92; in assay [3], under 4.30.

Consider `CC#CC(C)Oc1ccc(S(=O)(=O)CC2(C(=O)NO)CCN(S(=O)(=O)C(C)C)CC2)cc1` (stereo not given), for which the pIC50 in assay [1] is 8.40; in assay [2] it was 5.38; at Collagenase 3 it was 5.54; in assay [3] it was 4.51. For the same compound, the Selectivity ratio in the assay filed under Homo sapiens [5] stood at 720; in the assay filed under Homo sapiens [6], 1000.

As for `CC#CCN(C)c1ccc(S(=O)(=O)CC2(C(=O)NO)CCN(C(=O)OC(C)(C)C)CC2)cc1`, the pIC50 is 8.48 in assay [1], 5.80 at Collagenase 3 and under 4.30 in assay [3].

As to `CC#CCNc1ccc(S(=O)(=O)N2CCSC(C)(C)[C@@H]2C(=O)NO)cc1`, the pIC50 in assay [1] was 8.64; in assay [2], 7.25; at Collagenase 3, 7.52; in assay [3] it was 5.46.

Consider `CC#CCOc1ccc(S(=O)(=O)CC2(C(=O)NO)CCN(S(=O)(=O)C(C)C)CC2)cc1`, for which the pIC50 in assay [1] was 8.52; in assay [2] it was 6.55; on Collagenase 3, 6.80; in assay [4], 5.44; in assay [3], 5.82. Also, the Selectivity ratio in the assay listed under Homo sapiens [5] came to 52; in the assay filed under Homo sapiens [6] it was 93.

On to `CC#CCNc1ccc(S(=O)(=O)CC2(C(=O)NO)CCN(C(=O)OC(C)(C)C)CC2)cc1`, for which the pIC50 in assay [1] was 8.80; in assay [2], 6.92; in assay [4], 5.63; in assay [3], 4.80. Besides, the Selectivity ratio in the assay listed under Homo sapiens [5] is over 400.

Consider `CC#CCNc1ccc(S(=O)(=O)CC2(C(=O)NO)CCN(C(=O)C(C)CC)CC2)cc1` (stereo not given), for which the negative logarithm of the IC50 (pIC50) in assay [1] is 8.46; in assay [2], 5.88; at Collagenase 3 it was 5.61; in assay [4], 5.15; in assay [3], 5.31.

Regarding `CC#CCOc1ccc(S(=O)(=O)N2CCSC(C)(C)[C@@H]2C(=O)NO)cc1`, in assay [3], the pIC50 is 6.52.
